Laboratory results reported in ChEMBL document CHEMBL1687742, “Candida albicans and Staphylococcus aureus form polymicrobial biofilms: effects on antimicrobial resistance” (2009).
Calls of active or inactive are those of the source. The calls are words filed in the database; no cut-off is given here.

Columns and labels:
Candida albicans [1] = experiment: Antifungal activity against Candida albicans SC5314 planktonic polymicrobial biofilms grown in presence of Staphylococcus aureus ATCC 29523 assessed as […] viability after 24 hrs in presence 50% bovine serum by CFU assay; type: functional, organism-based
How it was run: (§1)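 C. albicans SC5314 at 10⁶ CFU/ml, alone or with S. aureus (10⁷ CFU/ml) for the mixed biofilm, was seeded in 50% bovine serum in tissue-culture-treated 96-well plates, 37°C, 24 h. Biofilms were PBS-washed thrice and exposed to serial antifungal concentrations diluted in 50% BS from DMSO stocks for 24 h. CFU were counted on ampicillin/erythromycin SDA after sonication. Duplicates, two experiments averaged.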

Candida albicans [2] = experiment: Antifungal activity against Candida albicans SC5314 monomicrobial biofilms assessed as fungal viability after 24 hrs by CFU assay in presence of 50% bovine serum; type: functional, organism-based
How it was run: (§2)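 Biofilms were formed in 96-well tissue culture-treated plates in 50% BS with C. albicans (10⁶ CFU/ml) and/or S. aureus (10⁷ CFU/ml) for 24 h at 37°C. They were washed three times in PBS. Vancomycin, Amp B or both were added from DMSO stocks diluted in 50% BS, and biofilms were incubated a further 24 h. Cells were sonicated, tenfold-diluted and counted as CFU on selective agar. Duplicates; averages of two experiments.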

Candida albicans [3] = experiment: Antifungal activity against Candida albicans SC5314 planktonic monomicrobial biofilms assessed as […] viability after 24 hrs in presence 50% bovine serum by CFU assay; type: functional, organism-based; how it was run: as §1
Staphylococcus aureus [4] = experiment: Antibacterial activity against 10^7 CFU/ml Staphylococcus aureus ATCC 29523 monomicrobial biofilms assessed as bacterial viability after 24 hrs by CFU assay in presence of 50% bovine serum; type: functional, organism-based; how it was run: as §2
Staphylococcus aureus [5] = experiment: Antibacterial activity against 10^7 CFU/ml Staphylococcus aureus ATCC 29523 polymicrobial biofilms grown in presence of Candida albicans SC5314 assessed as log reduction in bacterial viability at 800 ug/mL after 24 hrs in presence of amphotericin B by CFU assay in presence of 50% bovine serum; type: functional; how it was run: as §2
Staphylococcus aureus [6] = experiment: Antibacterial activity against 10^7 CFU/ml Staphylococcus aureus ATCC 29523 polymicrobial biofilms grown in presence of Candida albicans biofilm matrix assessed as reduction in bacterial viability at 1.582 to 1600 ug/mL after 24 hrs in presence 50% bovine serum by CFU assay; type: functional, organism-based
How it was run: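 Matrix came from 24-h C. albicans biofilms in 50% BS. It was scraped, sonicated, centrifuged three times at 12,000 × g and treated with Amp B 20 μg/ml. S. aureus (10⁷ CFU/ml) plus matrix in 50% BS was grown in 96-well plates for 24 h at 37°C, washed, then exposed to vancomycin for 24 h. Washed cells were counted as CFU. Duplicates; two independent experiments.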

Staphylococcus aureus [7] = experiment: Antibacterial activity against 10^7 CFU/ml Staphylococcus aureus ATCC 29523 polymicrobial biofilms grown in presence of 10^6 CFU/mL Candida albicans SC5314 assessed as bacterial viability at 800 ug/mL after 24 hrs by Transwell assay; type: functional, organism-based
How it was run: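 S. aureus (10⁷ CFU/ml) went in the bottom well and C. albicans (10⁶ CFU/ml) on a 0.4-μm PET Transwell insert, 24 h at 37°C. After PBS washing, vancomycin 800 μg/ml (diluted in 50% BS) went to the bottom well and Amp B to the insert, for 24 h at 37°C. CFU were counted in both compartments, with no-insert controls. Duplicates; averages of two experiments.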

Staphylococcus aureus [8] = experiment: Antibacterial activity against Staphylococcus aureus ATCC 29523 […] polymicrobial biofilms grown in presence of Candida albicans SC5314 assessed as bacterial viability after 24 hrs in presence 50% bovine serum by CFU assay; type: functional, organism-based
Staphylococcus aureus [9] = experiment: Antibacterial activity against 10^7 CFU/ml Staphylococcus aureus ATCC 29523 monomicrobial biofilms assessed as bacterial viability after 24 hrs by CFU assay in presence of 50% heat inactivated bovine serum; type: functional, organism-based
Staphylococcus aureus [10] = experiment: Antibacterial activity against 10^7 CFU/ml Staphylococcus aureus ATCC 29523 monomicrobial biofilms assessed as log reduction in bacterial viability at 800 ug/mL after 24 hrs in presence of amphotericin B by CFU assay in presence of 50% bovine serum; type: functional; how it was run: as §2
Staphylococcus aureus [11] = experiment: Antibacterial activity against 10^7 CFU/ml Staphylococcus aureus ATCC 29523 polymicrobial biofilms grown in presence of Candida albicans SC5314 assessed as bacterial viability at 1600 ug/mL after 24 hrs in presence 50% bovine serum by CFU assay; type: functional, organism-based; how it was run: as §2
Staphylococcus aureus [12] = experiment: Antibacterial activity against 10^7 CFU/ml Staphylococcus aureus ATCC 29523 polymicrobial biofilms grown in presence of Candida albicans SC5314 assessed as bacterial viability after 24 hrs in presence of amphotericin B by CFU assay in presence of 50% bovine serum; type: functional, organism-based; how it was run: as §2
Candida albicans [13] = experiment: Antifungal activity against Candida albicans SC5314 polymicrobial biofilms grown in presence of sStaphylococcus aureus ATCC 29523 assessed as fungal viability after 24 hrs by CFU assay in presence of 50% bovine serum; type: functional, organism-based; how it was run: as §2

SMILES: C[C@@H]1[C@H](O)[C@@H](C)/C=C/C=C/C=C/C=C/C=C/C=C/C=C/[C@H](O[C@@H]2O[C@H](C)[C@@H](O)[C@H](N)[C@@H]2O)C[C@@H]2O[C@](O)(C[C@@H](O)C[C@@H](O)[C@H](O)CC[C@@H](O)C[C@@H](O)CC(=O)O[C@H]1C)C[C@H](O)[C@H]2C(=O)O
- growth inhibition (GI) (Candida albicans [1]): Active
- growth inhibition (GI) (Candida albicans [2]): inactive
- growth inhibition (GI) (Candida albicans [3]): Active

SMILES: CN[C@H](CC(C)C)C(=O)N[C@H]1C(=O)N[C@@H](CC(N)=O)C(=O)N[C@H]2C(=O)N[C@H]3C(=O)N[C@H](C(=O)N[C@H](C(=O)O)c4cc(O)cc(O)c4-c4cc3ccc4O)[C@H](O)c3ccc(c(Cl)c3)Oc3cc2cc(c3O[C@@H]2O[C@H](CO)[C@@H](O)[C@H](O)[C@H]2O[C@H]2C[C@](C)(N)[C@H](O)[C@H](C)O2)Oc2ccc(cc2Cl)[C@H]1O [VANCOMYCIN]
- growth inhibition (GI) (Staphylococcus aureus [4]): Dose-dependent effect
- FC (Staphylococcus aureus [5]): 2
- growth inhibition (GI) (Staphylococcus aureus [6]): inactive
- growth inhibition (GI) (Staphylococcus aureus [7]): Active
- growth inhibition (GI) (Staphylococcus aureus [8]): Active
- growth inhibition (GI) (Staphylococcus aureus [9]): inactive
- FC (Staphylococcus aureus [10]): 2
- growth inhibition (GI) (Candida albicans [2]): inactive
- growth inhibition (GI) (Staphylococcus aureus [11]): inactive
- growth inhibition (GI) (Staphylococcus aureus [12]): Active
- growth inhibition (GI) (Candida albicans [13]): inactive
